The first data set has as its system Mus musculus. Kind of data set: Toxicity in BALB/c mouse during cardiac allograft from C57BL/6 mouse at 40 mg/kg, po treatment started from day of transplantation for 30 days. Also on record: dose 40 mg/kg, route oral. The data set is classed as organism-based. Conditions: in vivo, 720 h. The gist of the method: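 Female mice aged 8-10 weeks, 20-25 g: C57BL/6 (H-2^b) donors, Balb/c (H-2^d) recipients. Recipients randomized to groups. Dosing 40 (mg/kg)/day by daily gavage. Vehicle 30% 2-hydroxypropyl-β-cyclodextrin given alone to controls (n = 6). […] Graft survival recorded in days. Student t test against vehicle group.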
Take `Nc1nc(N2CCN(C(=O)COc3ccc(Cl)cc3)CC2)c2nc(-c3cccnc3)sc2n1`: the Activity result is “Non-toxic”.

The subject of another data set is Mus musculus. Kind of data set: Suppression of cardiac allograft rejection of C57BL/6 mouse to BALB/c mouse assessed as surviving days at 40 mg/kg, po treatment started from day of transplantation for 30 days by immunosuppressive assay. Type of data set: functional.
Conditions: not given
In outline:
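Female mice aged 8-10 weeks and weighing 20-25 g. Donors were inbred C57BL/6 (H-2b) and recipients Balb/c (H-2d). Animals were randomly allocated and dosed by daily gavage in 30% 2-hydroxypropyl-β-cyclodextrin. […] Each graft was scored as surviving days, compared with vehicle by Student t test.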
As to `Nc1nc(N2CCN(C(=O)COc3ccc(Cl)cc3)CC2)c2nc(-c3cccnc3)sc2n1`, the Survival was above 17 days.

Turning to `C/C=C/C[C@@H](C)[C@@H](O)[C@H]1C(=O)N[C@@H](CC)C(=O)N(C)CC(=O)N(C)[C@@H](CC(C)C)C(=O)N[C@@H](C(C)C)C(=O)N(C)[C@@H](CC(C)C)C(=O)N[C@@H](C)C(=O)N[C@H](C)C(=O)N(C)[C@@H](CC(C)C)C(=O)N(C)[C@@H](CC(C)C)C(=O)N(C)[C@@H](C(C)C)C(=O)N1C` [CYCLOSPORINE], the Survival is above 30 days.

A further data set deals with Lymphocyte. Kind of data set: Immunosuppressive activity in peripheral blood lymphocytes isolated from two individuals assessed as proliferation using [methyl-3H]thymidine by mixed lymphocyte reaction assay. The data set is classed as functional, cell-based. The conditions noted are these: Homo sapiens. The gist of the method:
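Human PBMCs from heparinized blood of healthy donors, isolated over Lymphoprep, 1.6 × 10⁶ cells/mL in RPMI-1640 with 10% heat-inactivated FCS. Stimulators: RPMI1788 cells given 30 μg/mL mitomycin C, 20 min, 37 °C, washed, 0.6 × 10⁶ cells/mL. Cells mixed with diluted compound, 5 days at 37 °C in 5% CO₂. 1 μCi (methyl-³H)thymidine added for last 18 h; harvested, cpm counted. IC₅₀ from two independent experiments (mean).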
Turning to `Nc1nc(N2CCN(C(=O)COc3ccc(Cl)cc3)CC2)c2sc(-c3ccc(F)cc3)nc2n1`, the IC50 was above 10000 nM.

In the case of `Nc1nc(N2CCNCC2)c2nc(-c3ccc(F)cc3)sc2n1`, the IC50 was determined as 4300 nM.

Regarding `Nc1nc(N2CCN(C(=O)COc3ccc(Cl)cc3)CC2)c2nc(-c3ccc(F)cc3)sc2n1`, the IC50 worked out at 490 nM.

For `CC(C)(Oc1ccc(Cl)cc1)C(=O)N1CCN(c2nc(N)nc3sc(-c4ccc(F)cc4)nc23)CC1`, the IC50 is above 10000 nM.

For `Cc1ccc(NC(=O)N2CCN(c3nc(N)nc4sc(-c5ccc(F)cc5)nc34)CC2)cc1`, the IC50 is 700 nM.

Regarding `Cc1cccc(NC(=O)N2CCN(c3nc(N)nc4sc(-c5ccc(F)cc5)nc34)CC2)c1`, the IC50 was found to be 300 nM.

On to `Nc1nc(N2CCN(S(=O)(=O)c3ccccc3)CC2)c2nc(-c3ccc(F)cc3)sc2n1`, for which the IC50 is above 10000 nM.

Take `Nc1nc(N2CCN(C(=O)OCc3ccccc3)CC2)c2nc(-c3ccc(F)cc3)sc2n1`: the IC50 turned out to be 4900 nM.

As to `CCCCCN1CCN(c2nc(N)nc3sc(-c4ccc(F)cc4)nc23)CC1`, the IC50 is above 10000 nM.

For `Nc1nc(N2CCN(Cc3ccccc3)CC2)c2nc(-c3ccc(F)cc3)sc2n1`, the IC50 is above 10000 nM.

Take `Cc1cccc(N2CCN(c3nc(N)nc4sc(-c5ccc(F)cc5)nc34)CC2)c1`: the IC50 is above 10000 nM.

On to `Nc1nc(N2CCN(C(=O)COc3ccc(Cl)cc3)CC2)c2nc(-c3ccc(F)cc3)oc2n1`, for which the IC50 stood at 3000 nM.

Regarding `Nc1nc(N2CCN(C(=O)COc3ccc(Cl)cc3)CC2)c2nc(-c3ccc(F)cc3)[nH]c2n1`, the IC50 turned out to be 800 nM.

With `Nc1nc(N2CCN(C(=O)COc3ccc(Cl)cc3)CC2)c2cc(-c3ccc(F)cc3)sc2n1`, the IC50 is 700 nM.

In the case of `Nc1nc(N2CCN(C(=O)COc3ccc(Cl)cc3)CC2)c2nc(Cc3ccc(F)cc3)sc2n1`, the IC50 amounted to 700 nM.

Consider `CC(c1ccc(F)cc1)c1nc2c(N3CCN(C(=O)COc4ccc(Cl)cc4)CC3)nc(N)nc2s1` (centres undefined), for which the IC50 stood at 4380 nM.

`Nc1nc(N2CCN(C(=O)COc3ccc(Cl)cc3)CC2)c2nc(CCc3ccc(F)cc3)sc2n1`: the IC50 came to 4400 nM.

Regarding `Nc1nc(N2CCN(C(=O)COc3ccc(Cl)cc3)CC2)c2nc(CCOc3ccc(F)cc3)sc2n1`, the IC50 was 3540 nM.

With `Nc1nc(N2CCN(C(=O)COc3ccc(Cl)cc3)CC2)c2nc(CCCCc3ccc(F)cc3)sc2n1`, the IC50 is 920 nM.

With `CCCCCc1nc2c(N3CCN(C(=O)COc4ccc(Cl)cc4)CC3)nc(N)nc2s1`, the IC50 came out at 690 nM.

With `Cc1ccc(-c2nc3c(N4CCN(C(=O)COc5ccc(Cl)cc5)CC4)nc(N)nc3s2)cc1`, the IC50 was 350 nM.

`Nc1nc(N2CCN(C(=O)COc3ccc(Cl)cc3)CC2)c2nc(-c3ccc(Cl)cc3)sc2n1`: the IC50 was determined as 270 nM.

As to `Nc1nc(N2CCN(C(=O)COc3ccc(Cl)cc3)CC2)c2nc(-c3ccncc3)sc2n1`, the IC50 is 40 nM.

Take `Nc1nc(N2CCN(C(=O)COc3ccc(Cl)cc3)CC2)c2nc(-c3cccnc3)sc2n1`: the 50% inhibitory concentration (IC50) was 50 nM.

Regarding `Nc1nc(N2CCN(C(=O)COc3ccc(Cl)cc3)CC2)c2nc(-c3ccccn3)sc2n1`, the IC50 worked out at 230 nM.

`Nc1nc(N2CCN(C(=O)COc3ccccc3)CC2)c2nc(-c3ccc(F)cc3)sc2n1`: the IC50 came out at 90 nM.

Regarding `Nc1nc(N2CCN(C(=O)COc3ccc(F)cc3)CC2)c2nc(-c3ccc(F)cc3)sc2n1`, the IC50 came out at 70 nM.

For the molecule `Nc1nc(N2CCN(C(=O)COc3ccc(Br)cc3)CC2)c2nc(-c3ccc(F)cc3)sc2n1`, the IC50 turned out to be 380 nM.

As to `COc1ccc(OCC(=O)N2CCN(c3nc(N)nc4sc(-c5ccc(F)cc5)nc34)CC2)cc1`, the IC50 is 40 nM.

For `Nc1nc(N2CCN(C(=O)COc3ccc(F)cc3)CC2)c2nc(-c3cccnc3)sc2n1`, the half-maximal inhibitory concentration (IC50) was 12 nM.

Take `COc1ccc(OCC(=O)N2CCN(c3nc(N)nc4sc(-c5cccnc5)nc34)CC2)cc1`: the IC50 worked out at 12 nM.

The values above are taken from ChEMBL document CHEMBL1649410, “Discovery of 7-N-piperazinylthiazolo[5,4-d]pyrimidine analogues as a novel class of immunosuppressive agents with in vivo biological activity” (J Med Chem, 2011).
